Test results taken from paper PMC6745243 (Bioorganic & medicinal chemistry letters, 2019).
Several values for one entry are separate records, joined by “and”; a condition that tells them apart may be missing. Equal values may be shown once. Read-outs that look alike come from different tables or passages of the source.

Key:
[1] = tested on: 58 kinases (diversity panel); experiment: Off-target kinase diversity panel at Eurofins; assay type: biochemical; settings: 10μM, 58 kinases tested
Method in brief: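 Kinase panel included metabolically important enzymes, among them GSK3β, AKT, mTOR and PI3K.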

IP6K2 = molecular target: T1, IP6K2 (Homo sapiens, UniProt Q9UHH9); experiment: ADP-Glo Max assay, purified IP6K2; assay type: biochemical; settings: IP6K2 over IP6K1
T1 sequence (Q9UHH9 1-426): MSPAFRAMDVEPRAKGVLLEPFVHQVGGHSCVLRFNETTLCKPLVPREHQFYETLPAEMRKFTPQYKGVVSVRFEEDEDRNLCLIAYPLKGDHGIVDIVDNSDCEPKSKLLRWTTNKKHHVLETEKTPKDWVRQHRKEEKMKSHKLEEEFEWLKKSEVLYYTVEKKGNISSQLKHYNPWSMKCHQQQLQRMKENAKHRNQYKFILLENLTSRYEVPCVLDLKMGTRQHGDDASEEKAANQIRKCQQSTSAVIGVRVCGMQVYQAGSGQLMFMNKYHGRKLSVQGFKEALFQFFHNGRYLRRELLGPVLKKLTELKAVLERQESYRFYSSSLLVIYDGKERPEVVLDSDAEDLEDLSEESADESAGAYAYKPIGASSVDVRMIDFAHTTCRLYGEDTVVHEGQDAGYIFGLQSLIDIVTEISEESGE

IP6K3 = molecular target: T2, IP6K3 (Homo sapiens, UniProt Q96PC2); experiment: ADP-Glo Max assay, purified IP6K3; assay type: biochemical; settings: IP6K3 over IP6K1
T2 sequence (Q96PC2 1-410): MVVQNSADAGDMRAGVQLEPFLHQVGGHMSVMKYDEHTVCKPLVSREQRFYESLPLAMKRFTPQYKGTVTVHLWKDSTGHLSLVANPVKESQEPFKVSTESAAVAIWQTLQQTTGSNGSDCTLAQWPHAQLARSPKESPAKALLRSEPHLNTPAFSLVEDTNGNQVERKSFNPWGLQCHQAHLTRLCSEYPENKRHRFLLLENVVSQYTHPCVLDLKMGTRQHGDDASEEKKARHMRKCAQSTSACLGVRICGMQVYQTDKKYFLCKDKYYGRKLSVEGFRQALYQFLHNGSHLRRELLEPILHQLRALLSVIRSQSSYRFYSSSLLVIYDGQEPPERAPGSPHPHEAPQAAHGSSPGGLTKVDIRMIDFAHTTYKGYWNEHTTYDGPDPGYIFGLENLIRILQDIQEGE

[2] = Human; ref Ghoshal, et al. Mol Metab. 2016; cited from earlier work
[3] = Mouse; ref Ghoshal, et al. Mol Metab. 2016; cited from earlier work
IP6K family = settings: cited from earlier work
Aqueous solubility = assay type: physicochemical

SMILES	Number of kinases not significantly inhibited (inactive) [1] [kinases]	Number of kinases potently inhibited ([1]; 3 of RAF/MAPK pathway and casein kinase γ) [kinases]	Selectivity (Ki/Ki IP6K1) (IP6K2)	Selectivity (Ki/Ki IP6K1) (IP6K3) [fold]	Microsome stability (t1/2) [2]	Microsome stability (t1/2) [3]	IP6K selectivity (IP6K family; between IP6K isoforms, ref Padmanabhan, et al. J Biol Chem 2009)	Potency against the IP6K family (IP6K family)	Solubility (Aqueous solubility; 2% DMSO)	Solubility (Aqueous solubility; aqueous buffers)
COc1ccc2c(CCNc3nc(NCc4ccc(=O)[nH]c4)c4nc[nH]c4n3)c[nH]c2c1 [Compound 24]	54	4	~ 25 fold and 25 fold	~50						
O=[N+]([O-])c1ccc(CNc2nc(NCc3cccc(C(F)(F)F)c3)nc3[nH]cnc23)cc1 [Compound 1, N2-(m-trifluorobenzyl)-N6-(p-nitrobenzyl) purine]					Human 32 min ^**	Mouse 9 min ^**	Not selective ^*	low micromolar potency	Mostly insoluble in 2% DMSO	sparingly soluble
